The source of these data is ChEMBL document CHEMBL4145677, “Insights into the Mechanism of Antimicrobial Activity of Seven-Residue Peptides” (J Med Chem, 2018).

What is called MIC90 is the lowest concentration that inhibits either 90% of growth or 90% of the strains tested, depending on the study. Low values mean higher susceptibility, high ones lower susceptibility. The term MIC50 denotes the lowest concentration that inhibits either 50% of growth or 50% of the strains tested, depending on the study.

Calls of active or inactive are those of the source. The rule behind the calls is not given here. Where only a bound is given, the exact number is not on record here.

In data set [1] the test system is Cryptococcus neoformans. In words: Induction of cell membrane permeabilization in Cryptococcus neoformans var. grubii at 0.5 mM after 2 hrs by […] cell NMR spectroscopy. The format is functional, organism-based.
In data set [2] the test system is Escherichia coli. The data set can be described thus: Induction of bacteriolysis in Escherichia coli DH5[alpha] assessed as induction of morphological changes at 100 uM by scanning electron microscopy. It is filed as functional, organism-based.
Data set [3] has as its system Cryptococcus neoformans. In words: Induction of cell membrane permeabilization in Cryptococcus neoformans var. grubii assessed as release of metabolites at 0.5 mM after 2 hrs by […] cell NMR spectroscopy. The format is functional, organism-based.
Data set [4] deals with Cryptococcus neoformans. The data set can be described thus: Induction of cell death in Cryptococcus neoformans var. grubii at 0.5 mM after 2 hrs by […] cell NMR spectroscopy. It is filed as functional, organism-based.
Data set [5] concerns Pseudomonas aeruginosa. The data set can be described thus: Antimicrobial activity against Pseudomonas aeruginosa incubated for 4 hrs by microdilution broth assay. The format is functional. The method in brief: (§1)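 Bacteria grown in nutrient broth at 310K. Mid-log cells washed thrice and resuspended in 10 mM phosphate buffer pH 7.4 at 10^5 CFU/mL. Exposed to peptide 1–100 µM for 4 h at 310K, then medium added and grown overnight with shaking. Growth read at A630, normalized to 10 µM polymyxin B control. MIC90% is the concentration giving 90% growth inhibition; triplicates.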

Data set [6] deals with Escherichia coli. In words: Induction of bacteriolysis in Escherichia coli DH5[alpha] assessed as induction of non-uniform cell debris with leaked intracellular material at 5 times MIC90 by scanning electron microscopy. It is filed as functional, organism-based.
For data set [7], the system named is Erythrocyte. In words: Hemolytic activity in human erythrocytes at 1 to 200 uM after 4 hrs by. The format is ADME, cell-based. Summed up:
(§2)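 Fresh EDTA-anticoagulated human blood; erythrocytes washed thrice in PBS pH 7.4, 2×10^8 cells/mL, mixed with equal volume of peptide up to 200 µM, shaken at 310K for 1 h and 4 h. Supernatant absorbance at 414 nm measured, normalized to 2% Triton X-100 as 100% lysis; triplicates.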

The test system of data set [8] is Cryptococcus neoformans. The data set can be described thus: Antimicrobial activity against Cryptococcus neoformans var. grubii assessed as induction of microbial killing in presence of 150 mM NaCl measured after overnight recovery by microdilution broth assay. It is filed as functional. Summed up: (§3)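 Washed mid-log cells in 10 mM phosphate buffer pH 7.4 with 150 mM NaCl, 10^5 CFU/mL; C. albicans grown in YPDU. Peptide 1–100 µM, 4 h at 301K, then medium added and grown overnight with shaking; A630 read. Polymyxin B 10 µM positive control; percent killing reported as MIC50%; triplicates.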

Data set [9] deals with Lipid bilayer. In words: Induction of cell permeabilization in calcein-entrapped 3:1 DOPE/DOPG large unilamellar vesicles at 1 to 50 uM by calcein leakage assay. The method in brief:
(§4)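 LUVs of DOPE/DOPG 3:1 loaded with 70 mM calcein in 10 mM Tris pH 7.4, extruded through 100-nm filters, free dye removed by spin column. Liposomes at 20 µM in 10 mM Tris, 100 mM NaCl pH 7.4, 298K. Peptide added stepwise; emission at 520 nm read 5 min after each addition. Leakage = (F−Fo)/(FT−Fo)×100, with 0.1% Triton X-100 as FT; triplicates.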

Data set [10] concerns Lipid bilayer. The data set can be described thus: Induction of cell permeabilization in calcein-entrapped 3:1 DOPE/DOPG large unilamellar vesicles by calcein leakage assay. Summed up:
as §4

Data set [11] in a line: Hemolytic activity in human erythrocytes assessed as heme release at 1 to 200 uM after 4 hrs by. The format is ADME, cell-based, Erythrocyte. The settings on record: read-out: Activity. The method in brief:
as §2

Data set [12] concerns Cryptococcus neoformans. In words: Induction of cell death in Cryptococcus neoformans var. grubii at 0.5 mM after 1 hr by […] cell NMR spectroscopy. The format is functional, organism-based.
A short description of data set [13]: Binding affinity to d25-SDS micelles by 1H NMR spectroscopy.
Data set [14] relates to Klebsiella pneumoniae. In words: Antimicrobial activity against Klebsiella pneumoniae incubated for 4 hrs by microdilution broth assay. The format is functional. The method in brief: as §1
On the technique in general: In broth dilution the organism is exposed to a series of concentrations in liquid medium.

The subject of data set [15] is Escherichia coli. In words: Induction of bacteriolysis in Escherichia coli DH5[alpha] assessed as induction of cell wall shrinkage at 1 to 5 times MIC90 by scanning electron microscopy. It is filed as functional, organism-based.
For data set [16], the system named is Lipid bilayer. The data set can be described thus: Induction of cell permeabilization in calcein-entrapped 3:1 DOPE/DOPG large unilamellar vesicles at 30 uM by calcein leakage assay. Summed up: as §4
A short description of data set [17]: Binding affinity to DPC micelle in presence of MnCl2 by PRE NMR spectroscopy.
Data set [18] can be described thus: Binding affinity to DPC micelle by circular dichroism spectroscopy. Summed up: (§5)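 Far-UV CD, 250–190 nm, 1-mm quartz cuvette, 100 nm/min, 0.5 nm interval, 3 scans averaged, 298K. Peptide at 25 µM final in deionized water or with 30 mM SDS or DPC micelles.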
For data set [19], the system named is Candida albicans. In words: Antimicrobial activity against Candida albicans assessed as induction of microbial killing in presence of 150 mM NaCl measured after overnight recovery by microdilution broth assay. It is filed as functional. Summed up:
as §3

Data set [20] concerns Candida albicans. In words: Antimicrobial activity against Candida albicans incubated for 4 hrs by microdilution broth assay. The format is functional. The method in brief:
(§6)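 Yeasts grown in YPDU at 301K. Mid-log cells washed thrice and resuspended in 10 mM phosphate buffer pH 7.4 at 10^5 CFU/mL. Exposed to peptide 1–100 µM for 4 h at 301K, then medium added and grown overnight with shaking. Growth read at A630, normalized to 10 µM polymyxin B control. MIC90% is the concentration giving 90% growth inhibition; triplicates.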

Data set [21] deals with Cryptococcus neoformans. The data set can be described thus: Antimicrobial activity against Cryptococcus neoformans var. grubii incubated for 4 hrs by microdilution broth assay. It is filed as functional. Summed up: as §6
For data set [22], the system named is Staphylococcus aureus. In words: Antimicrobial activity against Staphylococcus aureus incubated for 4 hrs by microdilution broth assay. The format is functional. The method in brief:
as §1

For data set [23], the system named is Salmonella typhi. The data set can be described thus: Antimicrobial activity against Salmonella typhi Ty2 incubated for 4 hrs by microdilution broth assay. It is filed as functional, Salmonella enterica subsp. enterica serovar Typhi str. Ty2. The following applies: Salmonella enterica.
Data set [24] is described as follows: Binding affinity to SDS micelle in presence of MnCl2 by PRE NMR spectroscopy.
Data set [25] concerns HEK293. The data set can be described thus: Toxicity in HEK293 cells assessed as reduction in cell viability at 2 to 100 uM incubated for 24 hrs by MTT assay. The format is cell-based. The following applies: human, hek293, 24 h. Summed up: (§7)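 HEK-293 cells kept in DMEM with 10% FBS and 1% penicillin/streptomycin, 310K, 5% CO2. Seeded at 10^4 cells/well and grown overnight, then exposed to peptide 0–100 µM for 24 h. MTT at 0.3 mg/mL for 3 h, formazan dissolved in DMSO, read at 570 nm; triplicates.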
Background: Formazan colour is commonly taken as a measure of viable cells.

For data set [26], the system named is Cryptococcus neoformans. In words: Induction of cell membrane permeabilization in Cryptococcus neoformans var. grubii at 0.5 mM by […] cell NMR spectroscopy. The format is functional, organism-based.
Data set [27] concerns Escherichia coli. In words: Induction of bacteriolysis in Escherichia coli DH5[alpha] assessed as induction of intracellular material leakage at 1 to 5 times MIC90 by scanning electron microscopy. The format is functional, organism-based.
The subject of data set [28] is Cryptococcus neoformans. In words: Induction of cell membrane permeabilization in Cryptococcus neoformans var. grubii assessed as release of metabolites at 0.5 mM by […] cell NMR spectroscopy. It is filed as functional, organism-based.
The test system of data set [29] is HEK293. In words: Toxicity in HEK293 cells assessed as reduction in cell viability at =>100 uM incubated for 24 hrs by MTT assay. It is filed as cell-based. The following applies: human, hek293, 24 h. The method in brief: as §7
The test system of data set [30] is Escherichia coli. The data set can be described thus: Induction of bacteriolysis in Escherichia coli DH5[alpha] assessed as induction of dents and membrane blebbing at 1 times MIC90 by scanning electron microscopy. The format is functional, organism-based.
Data set [31] deals with Escherichia coli. In words: Antimicrobial activity against Escherichia coli DH5[alpha] incubated for 4 hrs by microdilution broth assay. The format is functional. Summed up: as §1
Data set [32] is described as follows: Binding affinity to SDS by circular dichroism spectroscopy. Summed up:
as §5
For orientation: CD spectra are sensitive to the conformation of chiral molecules.

Data set [33] relates to Escherichia coli. In words: Induction of bacteriolysis in Escherichia coli DH5[alpha] assessed as induction of distorted cell morphology at 1 times MIC90 by scanning electron microscopy. The format is functional, organism-based.
The test system of data set [34] is Lipid bilayer. The data set can be described thus: Induction of cell permeabilization in calcein-entrapped 3:1 DOPE/DOPG large unilamellar vesicles at 50 uM measured over period of 7200 secs by calcein leakage assay. The method in brief:
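Calcein-loaded 3:1 DOPE/DOPG LUVs, 20 µM in 10 mM Tris, 100 mM NaCl pH 7.4, exposed to 50 µM peptide. Emission at 520 nm followed over time at 298K, with a liposome-only control monitored for 2 h.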

For H-LKLLRKL-OH, the result in data set [1], in data set [2], in [3] and in data set [4] was inactive.

Take H-LKWLKKL-NH2: the MIC90 in [5] was determined as 50 µM; in data set [14], 50 µM; in data set [20] it was 50 µM; in [21] it was 25 µM; in [22] it was 50 µM; in [23], 15 µM. This substance returned an MIC90 in [31] of 50 µM. In addition, the result in [6], in [12], in data set [13], in [15], in data set [24] and in data set [26] was Active. For the same substance, the result in data set [27], in data set [28], in data set [30] and in data set [33] was Active. In addition, the Activity result in [7] was “Non-Toxic”; in data set [9], 37%; in data set [10] it was “Dose-dependent effect”; in [16], 27%; in data set [25], “Non-Toxic”; in data set [29], < 10%. For the same substance, the MIC50 in data set [8] and in [19] was 50 µM in each case. Further, the hemolysis at 4 h, up to 200 µM in data set [11] was < 10%. Also, the outcome in data set [17], in data set [18] and in data set [32] was inactive.

With H-LRWLRRL-NH2, the MIC90 in data set [5] worked out at 10 µM; in data set [14] it was 15 µM; in data set [20] it was 50 µM; in data set [21], 15 µM; in [22], 50 µM; in [23] it was 7.5 µM. In [31], this substance yielded an MIC90 of 10 µM. Besides, the outcome in data set [6], in data set [34], in data set [12], in data set [13], in data set [15] and in data set [26] was Active. Besides, the outcome in data set [27], in [28], in data set [30] and in data set [33] was Active. Moreover, the Activity result in data set [7] was “Non-Toxic”; in [9], 57%; in data set [10], “Dose-dependent effect”; in data set [16], 45%; in data set [25], “Non-Toxic”; in [29], < 10%. The MIC50 in data set [8] and in data set [19] was 25 µM in each case. Also, in data set [11], the hemolysis at 4 h, up to 200 µM was < 10%. The outcome in data set [17], in data set [18], in data set [24] and in [32] was inactive.
